Assay type in all cases: functional, cell-based
The test system of one experiment is A549. In words: Cytotoxicity against human A549 cells after 3 days by SRB assay. The conditions noted are these: A549, 72 h. The method, boiled down: (§1)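 Cells kept in RPMI-1640 with 25 mM HEPES, 0.25% sodium bicarbonate, 10% FBS and 100 µg/mL kanamycin. Freshly trypsinized cells seeded at 1500-7500 per well, with compound added from DMSO-diluted stock. After 3 days, attached cells fixed with cold 50% TCA and stained with 0.4% SRB. Bound dye solubilized and absorbance read at 562 nm. IC50 is 50% growth reduction, mean of three determinations.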
(Sulforhodamine B stains cellular protein and so reports cell mass.)

A further experiment relates to 1A9. Briefly: Cytotoxicity against human 1A9 cells after 3 days by SRB assay. The settings on record: 1A9, 72 h. The method, boiled down: as §1
The test system of a further experiment is KB. In words: Cytotoxicity against human KB cells after 3 days by SRB assay. The settings on record: 72 h. The method, boiled down: as §1
The nature of experiment [1]: Cytotoxicity against human KBVIN cells after 3 days by SRB assay. The settings on record: 72 h. The method, boiled down: as §1
A further experiment has as its system HCT-8. Briefly: Cytotoxicity against human HCT8 cells after 3 days by SRB assay. The settings on record: HCT-8, 72 h. The method, boiled down:
as §1

For the next experiment, the system named is SK-MEL-2. In words: Cytotoxicity against human SK-MEL-2 cells after 3 days by SRB assay. The conditions noted are these: SK-MEL-2, 72 h. The method, boiled down:
as §1

Another experiment deals with MCF7. In words: Cytotoxicity against human MCF7 cells after 3 days by SRB assay. The conditions noted are these: MCF7, 72 h. The procedure, abridged:
as §1

The values that follow come from ChEMBL document CHEMBL1158806, “Cytotoxic activity of some natural and synthetic guaianolides” (J Nat Prod, 2005).

On to `C=C1C(=O)O[C@H]2[C@H]1[C@@H](OC(=O)[C@](C)(O)CI)CC(=C)[C@@H]1C[C@H](O)[C@](O)(CI)[C@H]21`, for which the IC50 with A549 came out at 3.6 µM; with 1A9 it was 1.3 µM; with KB, 1 µM; in experiment [1] it was 5.5 µM; in the experiment on HCT-8, 1.3 µM; in the experiment with SK-MEL-2, 2.6 µM.

Consider `CO[C@@]12[C@H](COC(N)=O)C3=C(C(=O)C(C)=C(N)C3=O)N1C[C@@H]1N[C@@H]12` [MITOMYCIN], for which the concentration for half-maximal inhibition (IC50) was 0.3 µM in the experiment with A549, 1.5 µM with MCF7, 0.6 µM in the experiment with KB and 0.6 µM with HCT-8.

Regarding `C=C(C)C(=O)O[C@H]1CC(=C)[C@@H]2C[C@H](O)C(=C)[C@@H]2[C@H]2OC(=O)C(=C)[C@@H]21` [AGUERIN B], the IC50 in the experiment with A549 came out at 26.4 µM; in the experiment on MCF7, 3.3 µM.

For the compound `C=C1C(=O)O[C@H]2[C@H]1[C@@H](OC(=O)[C@](C)(O)CBr)CC(=C)[C@@H]1C[C@H](O)[C@]3(CO3)[C@H]21`, the IC50 was determined as 4.3 µM with A549; 1.1 µM in the experiment on 1A9; 1.1 µM in the experiment on KB; 6.3 µM in experiment [1]; 1.3 µM in the experiment with HCT-8; 3.6 µM in the experiment with SK-MEL-2.

For `C=C1C(=O)O[C@H]2[C@H]1[C@@H](OC(=O)[C@](C)(O)CCl)CC(=C)[C@@H]1C[C@H](O)[C@](O)(CCl)[C@H]21` [CENTAUREPENSIN], the 50% inhibitory concentration (IC50) in the experiment with A549 was found to be 10.3 µM; in the experiment on 1A9, 0.7 µM; with KB, 4.1 µM; in experiment [1], 2.8 µM.

On to `C=C1C(=O)O[C@H]2[C@H]1[C@@H](OC(=O)[C@@]1(C)CO1)CC(=C)[C@@H]1C[C@H](O)[C@](O)(CO)[C@H]21` [BABYLIN B], for which the 50% inhibitory concentration (IC50) with A549 and with MCF7 was more than 26.3 µM in each case.

For the compound `C=C1C(=O)O[C@H]2[C@H]1[C@@H](OC(=O)[C@]1(C)CO1)CC(=C)[C@@H]1C[C@H](O)[C@]3(CO3)[C@H]21` [REPIN], the concentration for half-maximal inhibition (IC50) with A549 came out at 2.5 µM; in the experiment on MCF7, 1.1 µM; in the experiment on 1A9 it was 0.3 µM; with KB, 1.4 µM; in experiment [1] it was 0.8 µM; with HCT-8, 0.8 µM. The compound also gave an IC50 in the experiment with SK-MEL-2 of 2.5 µM.

Consider `C=C1C(=O)O[C@H]2[C@H]1[C@@H](OC(=O)[C@@]1(C)CO1)CC(=C)[C@@H]1C[C@H](OC(=O)[C@H](O)[C@@H](NC(=O)c3ccccc3)c3ccccc3)[C@@]3(CO3)[C@H]21`, for which the IC50 in the experiment on A549 was determined as 0.8 µM; with 1A9, 0.2 µM; with KB, 0.3 µM; in experiment [1] it was 7.5 µM; with HCT-8, 0.5 µM; in the experiment with SK-MEL-2, 1 µM.

As for `C=C(CO)C(=O)O[C@H]1CC(=C)[C@@H]2C[C@H](O)[C@]3(CO3)[C@@H]2[C@H]2OC(=O)C(=C)[C@@H]21` [JANERIN], the IC50 in the experiment with A549 is 19.9 µM; in the experiment on 1A9, 5 µM; in the experiment on KB, 3 µM; in experiment [1], 25.9 µM; in the experiment on HCT-8, 5.5 µM; in the experiment with SK-MEL-2, 8 µM.

Take `C=C1C(=O)O[C@H]2[C@H]1[C@@H](OC(=O)[C@](C)(O)CBr)CC(=C)[C@@H]1C[C@H](O)[C@](O)(CBr)[C@H]21`: the half-inhibitory concentration (IC50) turned out to be 4.2 µM with A549, 0.4 µM in the experiment on 1A9, 1.1 µM in the experiment with KB and 1.3 µM in experiment [1].

As for `C=C1C(=O)O[C@H]2[C@H]1[C@@H](OC(=O)[C@@]1(C)CO1)CC(=C)[C@@H]1C[C@H](OC(=O)[C@@H]3OC(c4ccccc4)=N[C@H]3c3ccccc3)[C@@]3(CO3)[C@H]21`, the IC50 in the experiment on A549 stood at 3.4 µM; in the experiment on 1A9 it was 0.8 µM; with KB it was 2.6 µM; in experiment [1] it was 2.6 µM; in the experiment on HCT-8 it was 0.5 µM; with SK-MEL-2, 1.5 µM.

Turning to `C=C1C(=O)O[C@H]2[C@H]1[C@@H](OC(=O)[C@](C)(O)CI)CC(=C)[C@@H]1C[C@H](O)[C@]3(CO3)[C@H]21`, the IC50 in the experiment on A549 was 7.3 µM; in the experiment with 1A9, 0.8 µM; in the experiment on KB it was 2 µM; in experiment [1] it was 1.8 µM.

On to `C=C1C(=O)O[C@H]2[C@H]1[C@@H](OC(=O)[C@@](C)(O)CO)CC(=C)[C@@H]1C[C@H](O)[C@@](O)(CCl)[C@H]21` [CEBELLIN J], for which the IC50 in the experiment with A549 and with MCF7 was more than 24 µM throughout.

Consider `C=C(CO)C(=O)O[C@H]1CC(=C)[C@@H]2C[C@H](O)C(=C)[C@@H]2[C@H]2OC(=O)C(=C)[C@@H]21` [CYNAROPICRIN], for which the IC50 was found to be 16.5 µM in the experiment on A549, 3.2 µM with MCF7, 15.9 µM in the experiment on KB and 5.8 µM in the experiment on SK-MEL-2.

As for `CC(=O)O[C@H]1C(=O)[C@@]2(C)[C@H]([C@H](OC(=O)c3ccccc3)[C@]3(O)C[C@H](OC(=O)[C@H](O)[C@@H](NC(=O)c4ccccc4)c4ccccc4)C(C)=C1C3(C)C)[C@]1(OC(C)=O)CO[C@@H]1C[C@@H]2O` [PACLITAXEL], the results for the half-maximal inhibitory concentration (IC50) in the experiment on 1A9, with KB and in the experiment on HCT-8 were 0.002 µM, 0.001 µM and 0.013 µM, respectively.

As for `C=C1C(=O)O[C@H]2[C@H]1[C@@H](OC(=O)[C@](C)(O)CCl)CC(=C)[C@@H]1C[C@H](O)[C@]3(CO3)[C@H]21` [CHLOROHYSSOPIFOLIN C], the half-inhibitory concentration (IC50) stood at 9.3 µM with A549; 1.5 µM in the experiment on MCF7; 0.8 µM in the experiment on 1A9; 2 µM in the experiment with KB; 1.5 µM in experiment [1]; 1.6 µM in the experiment on HCT-8.

Consider `C=C1C(=O)O[C@H]2[C@H]1[C@@H](OC(=O)[C@](C)(O)CO)CC(=C)[C@@H]1C[C@H](O)[C@]3(CO3)[C@H]21` [BABYLIN A], for which the IC50 in the experiment with A549 and in the experiment on MCF7 was more than 26.3 µM each time.

Turning to `C=C1C(=O)O[C@H]2[C@H]1[C@@H](OC(=O)[C@@]1(C)CO1)CC(=C)[C@@H]1C[C@H](O)[C@](O)(CI)[C@H]21`, the half-inhibitory concentration (IC50) was 13.7 µM with A549; 5.6 µM with 1A9; 4.1 µM in the experiment on KB; 18.6 µM in experiment [1]; 4.5 µM in the experiment with HCT-8; 9.4 µM with SK-MEL-2.

What is called IC50 is the concentration at which inhibition is half-maximal. A higher IC50 goes with a need for much substance.
